An excerpt weighted towards active compounds, which were near 1.3% of everything screened.
FN deposition inh – inhibitors of fibronectin matrix deposition, primary screen, AH1F cells, Alexa488-fibronectin fluorescence, plate reader. AH1F fibroblasts, overnight. inhibition, % at 12.6 µM. AID 743247, 2014. actives 0.086% (n = 350,000);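 active means mean inhibition across replicates of 30% or more, regardless of how many single replicates reach that level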
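Material: AH1F fibroblasts assembling fluorescent fibronectin matrix; amount: 10000 AH1F cells/well; medium: DMEM, 2% serum; reagent: Alexa488-fibronectin, 24 nM final in well; dosing: single compound dose, delivered by pin transfer; incubation: 1 h adhesion, overnight exposure; detection: fluorescence after three HBSS washes, excitation 485 nm, emission 525 nm; measure: fibronectin deposition inhibition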
ERp5 inh – inhibitors of ERp5-driven insulin aggregation, primary screen, biochemical, turbidity, absorbance 650 nm, single point | Protein disulfide-isomerase A6 (Homo sapiens), Q15084 | 90 min | inhibition, % at 9.99 µM | actives 0.05% (n = 350,000) | AID 651711, 2012;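 active means mean replicate inhibition above about 25%, with every replicate also reaching it, limit read from the data, passing the limit was not always enough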
PDI inh – inhibitors of human PDI, primary screen, biochemical, turbidity, single point, plate reader. actives 0.052% (n = 350,000). PDI insulin aggregation turbidity, A650, 90 min. Protein disulfide-isomerase (Homo sapiens), P07237. inhibition, % at 10 µM;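 active means mean inhibition across replicates of 30% or more, whatever share of single replicates reach that level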
SIRT5 inh – SIRT5 desuccinylase inhibitors, primary screen, biochemical, fluorescence imaging, single point, set 5; NAD-dependent protein deacylase sirtuin-5, mitochondrial (Homo sapiens), Q9NXA8; inhibition, % at 15 µM; actives 1.1% (n = 330,000); Purified SirT5, succinyl-peptide AMC, trypsin-coupled fluorescence; AID 652115, 2013; in the data active means inhibition above about 15%
MLL AF4-AF9 inh – inhibitors of AF4 peptide binding to AF9, primary screen, biochemical, AlphaScreen, biotin-AF4 peptide, FLAG-AF9, single point; Protein AF-9 (Homo sapiens), P42568; actives 0.47% (n = 350,000); AID 651704, 2012; inhibition, % at 10 µM;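 active means every replicate reaching a set inhibition limit, whatever the replicate mean, cut at about 25% in these data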
Target sequence (P42568 whole entry, looked up): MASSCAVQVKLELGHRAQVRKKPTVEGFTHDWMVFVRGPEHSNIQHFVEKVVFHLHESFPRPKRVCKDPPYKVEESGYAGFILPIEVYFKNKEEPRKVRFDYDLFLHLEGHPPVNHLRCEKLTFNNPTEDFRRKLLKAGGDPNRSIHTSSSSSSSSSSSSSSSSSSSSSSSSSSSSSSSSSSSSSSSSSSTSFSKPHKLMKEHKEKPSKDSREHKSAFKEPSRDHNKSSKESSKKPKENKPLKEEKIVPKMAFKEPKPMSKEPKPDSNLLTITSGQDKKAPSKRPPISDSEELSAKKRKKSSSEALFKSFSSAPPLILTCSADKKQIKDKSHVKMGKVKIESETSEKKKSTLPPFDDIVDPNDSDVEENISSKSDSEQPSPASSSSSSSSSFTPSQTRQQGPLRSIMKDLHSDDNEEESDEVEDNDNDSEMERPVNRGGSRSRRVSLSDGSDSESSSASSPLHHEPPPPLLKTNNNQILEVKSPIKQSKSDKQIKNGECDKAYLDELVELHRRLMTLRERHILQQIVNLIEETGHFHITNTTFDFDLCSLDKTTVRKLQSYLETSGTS
Numbers stand for hits; - = inactive; ? = inconclusive; . = not tested or not shown.

SMILES	FN deposition inh	ERp5 inh	PDI inh	SIRT5 inh	MLL AF4-AF9 inh
COc1ccccc1NNC(=O)c1cccnc1Oc1ccccc1	-	-	-	-	-
COc1ccc(CNC(=O)c2cc(C3CC3)nc3c2cnn3C(C)C)cc1	-	-	-	-	32
CO[C@@H]1CN(C)C(=O)c2ccc(NC(=O)c3ccc4c(c3)OCO4)cc2OC[C@H](C)N(CCC(F)(F)F)C[C@H]1C	-	-	.	15.6	-
CN(C)CCCNc1cc(O)c2ncccc2c1	-	-	-	-	76
Cc1ccc(S(=O)(=O)N(C)C[C@H]2OCCCC[C@H](C)Oc3ccc(NS(=O)(=O)c4ccc(Cl)cc4)cc3C(=O)N([C@@H](C)CO)C[C@H]2C)cc1	-	-	.	25.6	-
C#CCSc1cc(C(F)(F)F)nc(-c2ccccn2)n1	-	-	-	20	-
N#Cc1cccc(C#N)c1N1CCC(C#N)CC1	-	-	-	24	-
CN1Cc2c(N3CCOCC3)nc(SCc3ccccc3)c(C#N)c2CC1(C)C	-	.	-	.	.
C=CCNC(=O)COC(=O)COc1ccc(Cl)cc1C	-	-	-	16.9	.
CCc1cc2c(=O)c(-c3nc4ccccc4n3C)coc2c(CN2CCCCC2)c1O	-	-	-	34	-
Cc1ccc(S(=O)(=O)N(C)C[C@@H]2OCCCC[C@H](C)Oc3ccc(NS(=O)(=O)c4ccc(Cl)cc4)cc3C(=O)N([C@@H](C)CO)C[C@H]2C)cc1	-	-	.	22.3	-
CC(C)CC#Cc1ccc2c(c1)O[C@@H](CN(C)C(=O)C1CCCCC1)[C@@H](C)CN([C@H](C)CO)S2(=O)=O	-	-	.	22	-
CN(C)C(CNC(=O)CCNC(=O)c1ccc(Br)cc1)c1ccco1 (stereo unspecified)	.	-	-	-	-
Cc1ccc(S(=O)(=O)N[C@H]2C=C[C@H](CC(=O)NCc3ccccc3F)O[C@H]2CO)cc1	.	-	.	-	-
CCC(=Cc1ccccc1O)c1ccncc1	-	-	-	.	-
Nc1ncnc(Nc2ccc(F)c(Cl)c2)n1	-	-	-	-	-
COc1cccc(C(=O)Nc2ccc3c(c2)C(=O)N(C)[C@@H]2CC[C@H](CC(=O)N[C@@H](C)c4ccccc4)O[C@H]2CO3)c1	-	-	.	-	-
Cc1ccc(-c2nc3c(Cl)cc(C(F)(F)F)cn3c2Cc2ccccc2)cc1	-	-	.	15	-
NC(=O)C1CCN(C(=O)c2ccc(NS(=O)(=O)c3ccc(Br)s3)cc2)CC1	-	-	-	-	-
Cc1cc(NC(=O)COC(=O)Cn2c(C)csc2=O)ccc1Br	-	-	-	-	-
Cc1cc(NS(=O)(=O)c2ccc(NC(=O)c3cc4c(=O)n5ccccc5nc4s3)cc2)nc(C)n1	-	-	-	-	-
CC(=O)c1ccc(S(=O)(=O)N2CCN(C(=O)c3ccccc3Cc3ccccc3)CC2)cc1	-	-	-	-	-
C=C(C)COc1ccc(-c2nc(N)ncc2-c2ccc(OC)cc2)c(O)c1	-	.	.	.	28
Cc1ccc(-c2sc(C)nc2CC(=O)O)cc1	.	.	-	.	.
CC(C)c1ccc(NC(=O)Nc2nc(C(N)C3CCCCC3)cs2)cc1 (stereo unspecified)	-	-	-	-	?
SMILES	FN deposition inh	ERp5 inh	PDI inh	SIRT5 inh	MLL AF4-AF9 inh
CC(C)N1CCC(N2CCN(Cc3cccc4nonc34)CC2CCO)CC1 (stereo unspecified)	.	-	-	-	-
CCCNC(=O)C[C@@H]1CC[C@@H]2[C@H](COC[C@@H](O)CN2C(=O)C2CCOCC2)O1	-	-	.	16.4	-
N#Cc1ccc(-c2nc3ccc(Br)cn3c2Cc2cccc(F)c2)cc1	-	-	.	-	-
C[C@@H]1CN([C@@H](C)CO)C(=O)c2cc(NS(=O)(=O)c3ccccc3)ccc2O[C@@H](C)CCCCO[C@@H]1CN(C)Cc1ccc(C(F)(F)F)cc1	-	-	.	20	-
Cc1cc(Br)cn2c(Cc3cccc(F)c3)c(-c3ccc(C#N)cc3)nc12	30	-	.	-	-
CC(C)CC#Cc1ccc2c(c1)O[C@@H](CN(C)C(=O)C1CCCCC1)[C@H](C)CN([C@H](C)CO)S2(=O)=O	-	-	.	19	-

Source: PubChem
